Test results published in paper PMC3863768 (Journal of medicinal chemistry, 2012).
Positions count from the first letter of the chain named.

What was measured:
HsNMT1 = biological target: T1, HsNMT1 (Homo sapiens, UniProt P30419); experiment: NMT enzyme inhibition assay; format: biochemical
T1 sequence (P30419 109-496 limits assumed): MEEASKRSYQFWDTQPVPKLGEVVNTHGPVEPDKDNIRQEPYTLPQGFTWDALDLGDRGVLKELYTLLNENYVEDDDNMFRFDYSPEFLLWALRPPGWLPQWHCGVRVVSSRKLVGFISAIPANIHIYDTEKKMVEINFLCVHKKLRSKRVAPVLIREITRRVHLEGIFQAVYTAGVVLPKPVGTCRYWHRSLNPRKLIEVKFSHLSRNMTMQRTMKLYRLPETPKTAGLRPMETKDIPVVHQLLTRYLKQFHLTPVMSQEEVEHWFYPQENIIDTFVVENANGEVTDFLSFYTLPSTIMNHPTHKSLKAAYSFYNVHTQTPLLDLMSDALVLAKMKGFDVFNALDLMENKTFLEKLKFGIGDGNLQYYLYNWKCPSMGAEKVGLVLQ

PfNMT = biological target: T2, PfNMT (Plasmodium falciparum, UniProt Q9U419); experiment: NMT enzyme inhibition assay; format: biochemical, P. falciparum; conditions: for lower inhibition vs. 4: shorter or longer spacers than the methylene ester; for lower inhibition vs. 4 / activity drop vs. 4: compared with compound 4
T2 sequence (Q9U419 1-410): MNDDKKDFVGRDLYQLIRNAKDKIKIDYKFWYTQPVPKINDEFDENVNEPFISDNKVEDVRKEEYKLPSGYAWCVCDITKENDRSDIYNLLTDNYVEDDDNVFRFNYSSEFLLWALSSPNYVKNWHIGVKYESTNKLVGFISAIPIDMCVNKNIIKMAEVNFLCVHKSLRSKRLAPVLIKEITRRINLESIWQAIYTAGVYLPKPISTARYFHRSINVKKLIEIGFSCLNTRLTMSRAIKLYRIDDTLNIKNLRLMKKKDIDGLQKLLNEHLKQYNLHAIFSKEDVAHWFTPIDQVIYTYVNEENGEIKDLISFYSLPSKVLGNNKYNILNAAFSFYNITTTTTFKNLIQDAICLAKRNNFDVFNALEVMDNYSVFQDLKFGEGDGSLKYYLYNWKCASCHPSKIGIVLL
Summary of the method: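 Stopped with streptavidin PVT beads in pH 4 stop solution; scintillation counted. No-inhibitor wells set 100%, no-enzyme wells 0%. Test compound 500 μM to 2 nM, in duplicate. IC50 by nonlinear regression, averaged from two independent curves.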

P. falciparum, 3D7 line = experiment: P. falciparum inhibition assay; format: cell-based; conditions: synchronized P. falciparum trophozoites (3D7 line)
Summary of the method: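 Synchronous late-trophozoite cultures (1% parasitemia, 2% hematocrit) with test compound in 0.5% DMSO, 48 h at 37 °C. Aliquots stained with hydroethidine (1:200 dilution of 10 mg/mL stock in PBS), 20 min at 37 °C; 50,000 cells counted by flow cytometry. Untreated parasites and uninfected RBCs are the controls; % inhibition computed.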

HsNMT1 Y296A = biological target: T3, HsNMT1 Y296A (Homo sapiens, UniProt P30419, Y296A); experiment: NMT enzyme inhibition assay; format: biochemical; conditions: HsNMT1 Y296A vs wild type
T3 sequence (P30419 109-496 Y296A limits assumed): T1 sequence (P30419 109-496 limits assumed) with Y188A

CCOC(=O)c1oc2cccc(OCCCNCc3cccnc3)c2c1C [Compound 1, reference compound]
selectivity over human NMT1 (in words) (HsNMT1): promising selectivity
PfNMT inhibition (in words) (PfNMT): moderate inhibition

CCOC(=O)c1oc2cccc(OC3CCNCC3)c2c1C [Compound 2, Ethyl 3-methyl-4-(piperidin-4-yloxy) benzofuran-2-carboxylate]
selectivity over human NMT1 (in words) (HsNMT1): good human selectivity
activity improvement over 1 (PfNMT; PfNMT inhibition, compared with compound 1): 3 fold

Cc1c(C(=O)Oc2ccccc2)oc2cccc(OC3CCNCC3)c12 [Compound 3, Phenyl 3-methyl-4-(piperidin-4-yloxy)-1-benzofuran-2-carboxylate]
lower inhibition vs. 4 (PfNMT): 10- to 100 fold

Cc1c(C(=O)OCc2ccccc2)oc2cccc(OC3CCNCC3)c12 [Compound 4]
anti-plasmodial effect in vitro (in words) (P. falciparum, 3D7 line): highest anti-parasitic activity

Cc1c(C(=O)OCCc2ccccc2)oc2cccc(OC3CCNCC3)c12 [Compound 7]
lower inhibition vs. 4 (PfNMT): 10- to 100 fold

Cc1c(C(=O)OCCCc2ccccc2)oc2cccc(OC3CCNCC3)c12 [Compound 8]
lower inhibition vs. 4 (PfNMT): 10- to 100 fold

Cc1c(C(=O)NC(C)C)oc2cccc(OC3CCNCC3)c12 [Compound 9, N-isopropyl-3-methyl-4-(piperidin-4-yloxy)benzofuran-2-carboxamide]
IC50 (PfNMT): > 200 µM

Cc1c(C(=O)NC2CCCCC2)oc2cccc(OC3CCNCC3)c12 [Compound 10]
IC50 (PfNMT): > 100 µM

Cc1c(CCc2ccccc2)oc2cccc(OC3CCNCC3)c12 [Compound 18, 4-{[3-Methyl-2-(2-phenylethyl)-1-benzofuran-4-yl]oxy}piperidine]
PfNMT inhibition (in words) (PfNMT): does not confer inhibitory activity

Cc1c(COCc2ccccc2)oc2cccc(OC3CCNCC3)c12 [Compound 21, 4-({2-[(Benzyloxy)methyl]-3-methyl-1-benzofuran-4-yl}oxy)-piperidine]
activity drop vs. 4 (PfNMT; PfNMT inhibition): 40 fold

Cc1c(C(=O)CCc2ccccc2)oc2cccc(OC3CCNCC3)c12 [Compound 22]
activity drop vs. 4 (PfNMT; PfNMT inhibition): 40 fold

Cc1c(C(=O)/C=C/c2ccccc2)oc2cccc(OC3CCNCC3)c12 [Compound 23, (2E)-1-[3-Methyl-4-(piperidin-4-yloxy)-1-benzofuran-2-yl]-3-phenylprop-2-en-1-one]
improvement in affinity vs. 22 (PfNMT; PfNMT inhibition, compared with compound 22): 3 fold

O=S(=O)(Cc1ccccc1)c1cc2c(OC3CCNCC3)cccc2o1 [Compound 24, 4-{[2-(Phenylmethane)sulfonyl-1-benzofuran-4-yl]oxy}piperidine]
PfNMT inhibition (in words) (PfNMT): dramatic loss of activity

Cc1c(-c2nc(Cc3ccccc3)no2)oc2cccc(OC3CCNCC3)c12 [Compound 25]
PfNMT inhibition (in words) (PfNMT): promising potency

COc1cccc(COC(=O)c2oc3cccc(OC4CCNCC4)c3c2C)c1 [Compound 26]
HsNMT1 inhibition (in words) (HsNMT1): weak inhibition
increase in affinity on mutation of the human NMT (HsNMT1 Y296A): four- to five-fold
PfNMT inhibition (in words) (PfNMT): comparable potency to the parent compound 4
